Legend:
Assay type in all cases: functional
Haemophilus influenzae [1] = experiment: Antimicrobial activity against Haemophilus influenzae isolate by broth microdilution method
In short: (§1)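 Broth microdilution MIC in freshly prepared Haemophilus test medium per 2008 CLSI guidelines; H. influenzae ATCC 49247 and ATCC 49766 as control strains. Isolates from outpatient nasal aspirates (no prior antibiotics), cultured on blood agar with S. aureus streak and chocolate agar. PBP3 substitutions deduced from ftsI sequencing against the Rd strain; β-lactamase genes (TEM-1, ROB-1) detected by PCR.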

Haemophilus influenzae [2] = experiment: Antimicrobial activity against beta-lactamase-negative, ampicillin-sensitive Haemophilus influenzae by broth microdilution method; in short: as §1
Haemophilus influenzae [3] = experiment: Antimicrobial activity against Beta-lactamase-positive, ampicillin-resistant Haemophilus influenzae by broth microdilution method; in short: as §1
Haemophilus influenzae [4] = experiment: Antimicrobial activity against Beta-lactamase-negative, ampicillin-resistant Haemophilus influenzae by broth microdilution method; in short: as §1
Haemophilus influenzae [5] = experiment: Antimicrobial activity against Beta-lactamase-positive, ampicillin-cluvulanate-resistant Haemophilus influenzae by broth microdilution method; in short: as §1
Haemophilus influenzae [6] = experiment: Antimicrobial activity against Beta-lactamase-negative, ampicillin-resistant Haemophilus influenzae with Asp350Asn, Ser357Asp, Met377Ile, Ser385Thr, Arg517His substitutions in penicillin-binding protein 3 by broth microdilution method; in short: as §1
Haemophilus influenzae [7] = experiment: Antimicrobial activity against Beta-lactamase-negative, ampicillin-resistant Haemophilus influenzae with Gly490Glu, Asn526Lys substitutions in penicillin-binding protein 3 by broth microdilution method; in short: as §1
Haemophilus influenzae [8] = experiment: Antimicrobial activity against Beta-lactamase-negative, ampicillin-resistant Haemophilus influenzae with Asp350Asn, Met377Ile, Asn526Lys substitutions in penicillin-binding protein 3 by broth microdilution method; in short: as §1
Haemophilus influenzae [9] = experiment: Antimicrobial activity against Beta-lactamase-negative, ampicillin-resistant Haemophilus influenzae with Asp350Asn, Met377Ile, Gly490Glu, Asn526Lys substitutions in penicillin-binding protein 3 by broth microdilution method; in short: as §1
Haemophilus influenzae [10] = experiment: Antimicrobial activity against Beta-lactamase-negative, ampicillin-resistant Haemophilus influenzae with Ala502Val, Asn526Lys substitutions in penicillin-binding protein 3 by broth microdilution method; in short: as §1
Haemophilus influenzae [11] = experiment: Antimicrobial activity against Beta-lactamase-negative, ampicillin-resistant Haemophilus influenzae with Asp350Asn, Met377Ile, Ala502Val, Asn526Lys substitutions in penicillin-binding protein 3 by broth microdilution method; in short: as §1
Haemophilus influenzae [12] = experiment: Antimicrobial activity against Beta-lactamase-negative, ampicillin-resistant Haemophilus influenzae with Asp350Asn, Met377Ile, Gly490Glu, Ala502Val, Asn526Lys substitutions in penicillin-binding protein 3 by broth microdilution method; in short: as §1
Haemophilus influenzae [13] = experiment: Antimicrobial activity against Beta-lactamase-negative, ampicillin-resistant Haemophilus influenzae with Ser311Pro, Ala502Thr, Asn526Lys substitutions in penicillin-binding protein 3 by broth microdilution method; in short: as §1
Haemophilus influenzae [14] = experiment: Antimicrobial activity against Beta-lactamase-negative, ampicillin-resistant Haemophilus influenzae with Ile449Val, Ala502Thr, Asn526Lys substitutions in penicillin-binding protein 3 by broth microdilution method; in short: as §1
Haemophilus influenzae [15] = experiment: Antimicrobial activity against Beta-lactamase-negative, ampicillin-resistant Haemophilus influenzae with Asp350Asn, Ser357Asp, Met377Ile, Ser385Thr, Ala502Thr, Asn526Lys substitutions in penicillin-binding protein 3 by broth microdilution method; in short: as §1
Haemophilus influenzae [16] = experiment: Antimicrobial activity against Beta-lactamase-negative, ampicillin-resistant Haemophilus influenzae with Asp350Asn, Ser357Asp, Ser385Thr, Leu389Phe, Ala502Thr, Asn526Lys substitutions in penicillin-binding protein 3 by broth microdilution method; in short: as §1
Haemophilus influenzae [17] = experiment: Antimicrobial activity against Beta-lactamase-negative, ampicillin-resistant Haemophilus influenzae with Ile449Val, Asn526Lys substitutions in penicillin-binding protein 3 by broth microdilution method; conditions: Haemophilus influenzae; read-out: MIC; in short: as §1
Haemophilus influenzae [18] = experiment: Antimicrobial activity against Beta-lactamase-negative, ampicillin-resistant Haemophilus influenzae with Asp350Asn, Ser357Asp, Met377Ile, Ser385Thr, Leu389Phe, substitutions in penicillin-binding protein 3 by broth microdilution method; in short: as §1
Haemophilus influenzae [19] = experiment: Antimicrobial activity against Beta-lactamase-negative, ampicillin-resistant Haemophilus influenzae with penicillin-binding protein 3 by broth microdilution method; in short: as §1
Haemophilus influenzae [20] = experiment: Antimicrobial activity against Beta-lactamase-positive, ampicillin-cluvulanate-resistant Haemophilus influenzae with Asp350Asn, Ser357Asp, Met377Ile, Ser385Thr, Arg517His substitutions in penicillin-binding protein 3 by broth microdilution method; in short: as §1
Haemophilus influenzae [21] = experiment: Antimicrobial activity against Beta-lactamase-positive, ampicillin-cluvulanate-resistant Haemophilus influenzae with Asp350Asn, Met377Ile, Asn526Lys substitutions in penicillin-binding protein 3 by broth microdilution method; in short: as §1
Haemophilus influenzae [22] = experiment: Antimicrobial activity against Beta-lactamase-positive, ampicillin-cluvulanate-resistant Haemophilus influenzae with Asp350Asn, Met377Ile, Ser385Thr, Asn526Lys substitutions in penicillin-binding protein 3 by broth microdilution method; in short: as §1
Haemophilus influenzae [23] = experiment: Antimicrobial activity against Beta-lactamase-positive, ampicillin-cluvulanate-resistant Haemophilus influenzae with Asp350Asn, Met377Ile, Ala502Val, Asn526Lys substitutions in penicillin-binding protein 3 by broth microdilution method; in short: as §1
Haemophilus influenzae [24] = experiment: Antimicrobial activity against Beta-lactamase-positive, ampicillin-cluvulanate-resistant Haemophilus influenzae with Ala502Val, Asn526Lys substitutions in penicillin-binding protein 3 by broth microdilution method; in short: as §1
Haemophilus influenzae [25] = experiment: Antimicrobial activity against Beta-lactamase-positive, ampicillin-cluvulanate-resistant Haemophilus influenzae with Asp350Asn, Met377Ile, Gly490Glu, Ala502Val, Asn526Lys substitutions in penicillin-binding protein 3 by broth microdilution method; in short: as §1
Haemophilus influenzae [26] = experiment: Antimicrobial activity against Beta-lactamase-positive, ampicillin-cluvulanate-resistant Haemophilus influenzae with Ala368Thr, Ala502Thr, Asn526Lys substitutions in penicillin-binding protein 3 by broth microdilution method; in short: as §1
Haemophilus influenzae [27] = experiment: Antimicrobial activity against Beta-lactamase-positive, ampicillin-cluvulanate-resistant Haemophilus influenzae with Asp350Asn, Ser357Asp, Ala437Ser, Ala502Thr, Asn526Lys substitutions in penicillin-binding protein 3 by broth microdilution method; in short: as §1
Haemophilus influenzae [28] = experiment: Antimicrobial activity against Beta-lactamase-positive, ampicillin-cluvulanate-resistant Haemophilus influenzae with Asp350Asn, Ala502Thr, Asn526Lys substitutions in penicillin-binding protein 3 by broth microdilution method; in short: as §1
Haemophilus influenzae [29] = experiment: Antimicrobial activity against Beta-lactamase-positive, ampicillin-cluvulanate-resistant Haemophilus influenzae with Ile449Val, Asn526Lys substitutions in penicillin-binding protein 3 by broth microdilution method; in short: as §1
Haemophilus influenzae [30] = experiment: Antimicrobial activity against Beta-lactamase-positive, ampicillin-cluvulanate-resistant Haemophilus influenzae with Asp350Asn, Ala437Ser substitutions in penicillin-binding protein 3 by broth microdilution method; in short: as §1

CO/N=C(\C(=O)N[C@@H]1C(=O)N2C(C(=O)O)=C(COC(N)=O)CS[C@H]12)c1ccco1 [CEFUROXIME]
6 µg/mL: MIC (Haemophilus influenzae [10]) | MIC (Haemophilus influenzae [11]) | MIC (Haemophilus influenzae [12])
16 µg/mL: MIC90 (Haemophilus influenzae [4])
13.3 µg/mL: MIC (Haemophilus influenzae [6]) | MIC (Haemophilus influenzae [18])
11.4 µg/mL: MIC (Haemophilus influenzae [13]) | MIC (Haemophilus influenzae [14]) | MIC (Haemophilus influenzae [15]) | MIC (Haemophilus influenzae [16]) | MIC (Haemophilus influenzae [23]) | MIC (Haemophilus influenzae [24]) | MIC (Haemophilus influenzae [25])
8 µg/mL: MIC90 (Haemophilus influenzae [1]) | MIC90 (Haemophilus influenzae [2]) | MIC90 (Haemophilus influenzae [3]) | MIC50 (Haemophilus influenzae [4]) | MIC50 (Haemophilus influenzae [5]) | MIC (Haemophilus influenzae [17])
4 µg/mL: MIC (Haemophilus influenzae [29]) | MIC (Haemophilus influenzae [30])
6.5 µg/mL: MIC (Haemophilus influenzae [26]) | MIC (Haemophilus influenzae [27]) | MIC (Haemophilus influenzae [28])
2 µg/mL: MIC50 (Haemophilus influenzae [1]) | MIC50 (Haemophilus influenzae [2]) | MIC50 (Haemophilus influenzae [3]) | MIC (Haemophilus influenzae [19]) | MIC (Haemophilus influenzae [21]) | MIC (Haemophilus influenzae [22])
32 µg/mL: MIC90 (Haemophilus influenzae [5]) | MIC (Haemophilus influenzae [20])
9.3 µg/mL: MIC (Haemophilus influenzae [7]) | MIC (Haemophilus influenzae [8]) | MIC (Haemophilus influenzae [9])

Reference: ChEMBL document CHEMBL1212764, “Antimicrobial resistance in Haemophilus influenzae respiratory tract isolates in Korea: results of a nationwide acute respiratory infections surveillance” (2010)
